From ChEMBL document CHEMBL1795275, “Substituted benzoxazinones as potent positive allosteric AMPA receptor modulators: part II” (Bioorg Med Chem Lett, 2011)
Active and inactive are the calls of the source. The rule behind the calls is not given here.

Assays:
Rattus norvegicus [1] = organism: Rattus norvegicus; assay: Positive allosteric modulation of AMPA receptor in rat embryonic hippocampal neurons assessed as concentration required to double glutamate-induced steady-state current by patch clamp electrophysiology assay; conditions: Hippocampus
Rattus norvegicus [2] = organism: Rattus norvegicus; assay: Positive allosteric modulation of AMPA receptor in rat hippocampal slices assessed as increase of fEPSP-induced current amplitude at 30 uM; type: tissue-based; conditions: Hippocampus
Procedure, shortened: (§1)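 Field recordings in in vitro hippocampal slices. Result is the percent rise in fEPSP amplitude, measured at the stated compound concentration.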

[3] = Displacement of [3H]-AMPAKINE from AMPA receptor in rat forebrain cell membranes; set-up: species or system Membrane
Rattus norvegicus [4] = organism: Rattus norvegicus; assay: Positive allosteric modulation of AMPA receptor in rat hippocampal slices assessed as increase of fEPSP-induced current amplitude at 3 uM; type: tissue-based; conditions: Hippocampus; procedure, shortened: as §1
Rattus norvegicus [5] = organism: Rattus norvegicus; assay: Positive allosteric modulation of AMPA receptor in rat hippocampal slices assessed as increase of fEPSP-induced current amplitude at 1 uM; type: tissue-based; conditions: Hippocampus; procedure, shortened: as §1
Rattus norvegicus [6] = organism: Rattus norvegicus; assay: Ratio of compound to CX614 for AMPA receptor in rat embryonic hippocampal neurons assessed as concentration required to double glutamate-induced steady-state current; conditions: Hippocampus
Rattus norvegicus [7] = organism: Rattus norvegicus; assay: Positive allosteric modulation of AMPA receptor in rat hippocampal slices assessed as increase of fEPSP-induced current amplitude at 10 uM; type: tissue-based; conditions: Hippocampus; procedure, shortened: as §1
Rattus norvegicus [8] = organism: Rattus norvegicus; assay: Positive allosteric modulation of AMPA receptor in rat hippocampal slices assessed as increase of fEPSP-induced current amplitude at 0.3 uM; type: tissue-based; conditions: Hippocampus; procedure, shortened: as §1

| SMILES | CD (Rattus norvegicus [1]) | Ki [3] | Activity (Rattus norvegicus [4]) | other results |
| --- | --- | --- | --- | --- |
| O=C1c2cc3c(cc2OCN1CCc1cccc(Cl)c1)C(=O)N1CCCC1O3 (configuration not stated) | 0.02 µM | 1.8 µM | – | Activity (Rattus norvegicus [2]): 7% |
| C[C@H]1CN2C(=O)c3cc4c(cc3O[C@@H]2O1)OCO4 | 2 µM | – | – | – |
| O=C1c2cc3c(cc2OCN1CCc1ccccc1)C(=O)N1CCCC1O3 (configuration not stated) | 0.25 µM | 7.9 µM | 3% | Activity (Rattus norvegicus [2]): 19% |
| O=C1c2cc3c(cc2OCN1CCc1cccc(F)c1)C(=O)N1CCCC1O3 (configuration not stated) | 0.011 µM | 0.5 µM | 16% | – |
| C[S+]([O-])CCN1COc2cc3c(cc2C1=O)OC1CCCN1C3=O (configuration not stated) | 0.11 µM | 13 µM | 14% | – |
| O=C1c2cc3c(cc2OCN1CCn1cnc([N+](=O)[O-])n1)C(=O)N1CCCC1O3 (configuration not stated) | 0.01 µM | 4.2 µM | 14% | – |
| CSCCN1COc2cc3c(cc2C1=O)OC1CCCN1C3=O (configuration not stated) | 0.29 µM | 17 µM | 12% | – |
| O=C1c2cc3c(cc2OC2CCCN12)OCCO3 (configuration not stated) | 2.3 µM | – | – | – |
| Cc1nccn1CCN1COc2cc3c(cc2C1=O)OC1CCCN1C3=O (configuration not stated) | 1.8 µM | 227 µM | – | – |
| O=C1c2cc3c(cc2OCN1CCn1cc([N+](=O)[O-])cn1)C(=O)N1CCCC1O3 (configuration not stated) | 0.0065 µM | 0.24 µM | – | Activity (Rattus norvegicus [5]): 29% |
| O=C1c2cc3c(cc2OCN1CCc1cc(F)cc(F)c1)C(=O)N1CCCC1O3 (configuration not stated) | 0.005 µM | 0.3 µM | 16% | Ratio (Rattus norvegicus [6]): 460 |
| CS(=O)(=O)CCN1COc2cc3c(cc2C1=O)OC1CCCN1C3=O (configuration not stated) | 0.32 µM | 20 µM | 6% | – |
| N#CCCN1COc2cc3c(cc2C1=O)OC1CCCN1C3=O (configuration not stated) | 0.6 µM | 11 µM | – | Activity (Rattus norvegicus [7]): 19% |
| O=C1c2cc3c(cc2OCN1CCc1ccccc1Cl)C(=O)N1CCCC1O3 (configuration not stated) | 7.1 µM | – | – | – |
| COc1cccc(CCN2COc3cc4c(cc3C2=O)OC2CCCN2C4=O)c1 (configuration not stated) | 14 µM | 69 µM | – | – |
| NC(=O)c1cccc(CCN2COc3cc4c(cc3C2=O)OC2CCCN2C4=O)c1 (configuration not stated) | 5 µM | 620 µM | – | – |
| O=C1c2cc3c(cc2OCN1CCc1ccccc1F)C(=O)N1CCCC1O3 (configuration not stated) | 5.4 µM | 36 µM | – | – |
| O=C1c2cc3c(cc2OCN1CCc1ccsc1)C(=O)N1CCCC1O3 (configuration not stated) | 0.02 µM | 0.27 µM | 15% | – |
| O=C1c2cc3c(cc2OCN1CCc1cccc(Br)c1)C(=O)N1CCCC1O3 (configuration not stated) | 1.6 µM | 150 µM | – | – |
| O=C1c2cc3c(cc2OCN1CCc1ccc(Cl)cc1)C(=O)N1CCCC1O3 (configuration not stated) | > 40 µM | – | – | – |

| SMILES | CD (Rattus norvegicus [1]) | Ki [3] | Activity (Rattus norvegicus [4]) | other results |
| --- | --- | --- | --- | --- |
| O=C1c2cc3c(cc2OCN1CCn1cccn1)C(=O)N1CCCC1O3 (configuration not stated) | 0.064 µM | 5.1 µM | 15% | – |
| O=C1c2cc3c(cc2OCN1CCc1ccncc1)C(=O)N1CCCC1O3 (configuration not stated) | 0.24 µM | 43 µM | 3% | Activity (Rattus norvegicus [7]): 15% |
| O=C1c2cc3c(cc2OCN1CCc1c[nH]cn1)C(=O)N1CCCC1O3 (configuration not stated) | 5.1 µM | 225 µM | – | – |
| O=C1c2cc3c(cc2OCN1CCn1nccn1)C(=O)N1CCCC1O3 (configuration not stated) | 0.8 µM | 62 µM | 7% | – |
| N#Cc1cnn(CCN2COc3cc4c(cc3C2=O)OC2CCCN2C4=O)c1 (configuration not stated) | 0.04 µM | 1 µM | 29% | – |
| O=C1c2cc3c(cc2OCN1CCO)C(=O)N1CCCC1O3 (configuration not stated) | 1.3 µM | 33 µM | – | – |
| O=C1c2cc3c(cc2OCN1CCn1cc(Br)cn1)C(=O)N1CCCC1O3 (configuration not stated) | 0.02 µM | 2.5 µM | 32% | – |
| O=C1c2cc3c(cc2OCN1CCc1ccon1)C(=O)N1CCCC1O3 (configuration not stated) | 0.4 µM | 41 µM | 4% | – |
| O=C1c2cc3c(cc2OCN1CCn1cc(Cl)cn1)C(=O)N1CCCC1O3 (configuration not stated) | 0.0037 µM | 0.33 µM | – | Activity (Rattus norvegicus [5]): 23% |
| O=C1c2cc3c(cc2OCN1CCn1cncn1)C(=O)N1CCCC1O3 (configuration not stated) | 0.063 µM | 2.1 µM | 31% | – |
| N#CCN1COc2cc3c(cc2C1=O)OC1CCCN1C3=O (configuration not stated) | 0.5 µM | 17 µM | – | Activity (Rattus norvegicus [7]): 10% |
| N#CCCCCN1COc2cc3c(cc2C1=O)OC1CCCN1C3=O (configuration not stated) | 0.11 µM | 4.5 µM | – | Activity (Rattus norvegicus [7]): 22% |
| O=C1c2cc3c(cc2OCN1CCc1ccc(F)cc1)C(=O)N1CCCC1O3 (configuration not stated) | 1.2 µM | – | – | Activity (Rattus norvegicus [2]): 6% |
| N#Cc1cccc(CCN2COc3cc4c(cc3C2=O)OC2CCCN2C4=O)c1 (configuration not stated) | 0.027 µM | 3 µM | 16% | – |
| N#Cc1ccnn1CCN1COc2cc3c(cc2C1=O)OC1CCCN1C3=O (configuration not stated) | 0.045 µM | 22 µM | 16% | – |
| NC(=S)c1cccc(CCN2COc3cc4c(cc3C2=O)OC2CCCN2C4=O)c1 (configuration not stated) | 0.4 µM | – | – | Activity (Rattus norvegicus [7]): 5% |
| N#CNCCN1COc2cc3c(cc2C1=O)OC1CCCN1C3=O (configuration not stated) | 1.8 µM | 51 µM | – | Activity (Rattus norvegicus [7]): 2% |
| NC(=O)CCN1COc2cc3c(cc2C1=O)OC1CCCN1C3=O (configuration not stated) | 1.1 µM | 51 µM | – | Activity (Rattus norvegicus [2]): 6% |
| N#Cc1ccn(CCN2COc3cc4c(cc3C2=O)OC2CCCN2C4=O)n1 (configuration not stated) | 0.1 µM | 18 µM | 10% | – |
| CCN1COc2cc3c(cc2C1=O)OC1CCCN1C3=O (configuration not stated) | 0.2 µM | 20 µM | – | Activity (Rattus norvegicus [7]): 17% |

| SMILES | CD (Rattus norvegicus [1]) | Ki [3] | Activity (Rattus norvegicus [4]) | other results |
| --- | --- | --- | --- | --- |
| O=C1c2cc3c(cc2OCN1CCc1cccc([N+](=O)[O-])c1)C(=O)N1CCCC1O3 (configuration not stated) | 0.015 µM | 3.6 µM | 8% | – |
| CN(CCN1COc2cc3c(cc2C1=O)OC1CCCN1C3=O)S(C)(=O)=O (configuration not stated) | 0.38 µM | 31 µM | – | Activity (Rattus norvegicus [7]): 8% |
| O=C1c2cc3c(cc2OCN1CCc1cccc(C(F)(F)F)c1)C(=O)N1CCCC1O3 (configuration not stated) | 0.2 µM | 2.5 µM | – | Activity (Rattus norvegicus [2]): 1% |
| O=C1c2cc3c(cc2OCN1CCn1ccnc1)C(=O)N1CCCC1O3 (configuration not stated) | 0.05 µM | 6.6 µM | – | Activity (Rattus norvegicus [7]): 38% |
| O=C1c2cc3c(cc2OCN1CCn1ccnn1)C(=O)N1CCCC1O3 (configuration not stated) | 0.16 µM | 5.1 µM | – | Activity (Rattus norvegicus [5]): 8% |
| N#CCCCN1COc2cc3c(cc2C1=O)OC1CCCN1C3=O (configuration not stated) | 0.05 µM | 6.8 µM | 11% | – |
| COCCN1COc2cc3c(cc2C1=O)OC1CCCN1C3=O (configuration not stated) | 1.2 µM | 41 µM | – | Activity (Rattus norvegicus [7]): 14% |
| O=C1c2cc3c(cc2OCN1CCc1cccnc1)C(=O)N1CCCC1O3 (configuration not stated) | 0.2 µM | 6.6 µM | 15% | – |
| O=C1c2cc3c(cc2OCN1c1ccccc1)C(=O)N1CCCC1O3 (configuration not stated) | inactive | – | – | – |
| N#CSCCN1COc2cc3c(cc2C1=O)OC1CCCN1C3=O (configuration not stated) | 0.06 µM | 1 µM | 7% | – |
| CN(CCCN1COc2cc3c(cc2C1=O)OC1CCCN1C3=O)S(C)(=O)=O (configuration not stated) | 0.33 µM | 34 µM | – | Activity (Rattus norvegicus [7]): 9% |
| [N-]=[N+]=NCCN1COc2cc3c(cc2C1=O)OC1CCCN1C3=O (configuration not stated) | 0.08 µM | 5.9 µM | 16% | – |
| O=C1c2cc3c(cc2OCN1Cc1ccccc1)C(=O)N1CCCC1O3 (configuration not stated) | 6 µM | – | – | – |
| O=C1c2cc3c(cc2OCN1CCCc1ccccc1)C(=O)N1CCCC1O3 (configuration not stated) | 3.6 µM | – | – | – |
| C[C@@H]1CN2C(=O)c3cc4c(cc3O[C@H]2O1)OCO4 | 200 µM | – | – | – |
| O=C1c2cc3c(cc2OCN1CCn1cnc([N+](=O)[O-])c1)C(=O)N1CCCC1O3 (configuration not stated) | 0.0007 µM | 0.06 µM | – | Activity (Rattus norvegicus [8]): 19%; Ratio (Rattus norvegicus [6]): 3000 |
| CS(=O)(=O)NCCN1COc2cc3c(cc2C1=O)OC1CCCN1C3=O (configuration not stated) | 0.33 µM | 8.4 µM | 10% | – |
| O=C1c2cc3c(cc2OCN1CCc1cccs1)C(=O)N1CCCC1O3 (configuration not stated) | 0.032 µM | 2 µM | – | – |
| O=C1c2cc3c(cc2OCN1CCc1cccc(OC(F)(F)F)c1)C(=O)N1CCCC1O3 (configuration not stated) | 3 µM | 13 µM | – | – |
| O=C1c2cc3c(cc2OCN1CCc1ccccn1)C(=O)N1CCCC1O3 (configuration not stated) | 0.6 µM | 130 µM | – | Activity (Rattus norvegicus [2]): 15% |
